From publication PMC11500731 (RSC Advances, 2024) come the findings set out here.

One assay relates to MCF-7. As to the kind of experiment: Cytotoxicity assay. It is filed as cell-based, human. To be noted: read-out: IC50 (50% inhibitory concentration), MCF-7. The gist of the method: (§1)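 HepG2 cells (DMEM) or MCF-7 cells (RPMI-1640), each with 10% FBS, at 37 °C and 5% CO2. Cells were trypsinised, counted by trypan blue and seeded at 2.5 × 10^3 cells/well overnight. Test compound at 100, 50, 25, 12.5, 6.25 and 0 μM in 1% FBS medium, quadruplicate, 48 h. Adherent cells stained with 0.02% crystal violet, washed with water, dye dissolved in 1% SDS, A595. IC50 by linear regression of concentration against inhibition rate.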

A further assay concerns HEPG2.2.15. As to the kind of experiment: Cytotoxicity assay. It is filed as cell-based. The note with it: read-out: IC50 (50% inhibitory concentration), HEPG2.2.15; human hepatocellular carcinoma, HBV transformed, 48 hours, 1% FBS, mean ± SD. In short, it runs like this: (§2)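 Cells grown at 37 °C, 5% CO2 with 10% FBS (HepG2.2.15 in DMEM; MDA-MB-231 in DMEM/F12 1:1) and trypsinised and trypan blue-counted 24 h before. Seeded at 2.5 × 10^3 per well overnight, then exposed in quadruplicate to 100–6.25 μM plus 0 μM in 1% FBS medium for 48 h. Crystal violet stain, water wash, SDS solubilisation, A595. IC50 from linear regression of concentration against inhibition rate.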

For another assay, the system named is MDA-MB-231. As to the kind of experiment: Cytotoxicity assay. It is filed as cell-based. To be noted: read-out: IC50 (50% inhibitory concentration), MDA-MB-231; human breast cancer, 48 hours, 1% FBS, mean ± SD. The gist of the method:
as §2

In another assay the test system is HEPG2. As to the kind of experiment: Cytotoxicity assay. The note with it: read-out: IC50 (50% inhibitory concentration), HEPG2. It is filed as cell-based, human. In short, it runs like this:
as §1

Another assay has as its target SARS-CoV-2 3CL protease (Severe acute respiratory syndrome coronavirus 2, UniProt P0DTD1). As to the kind of experiment: In vitro inhibitory activity assay of 3CL protease. To be noted: read-out: inhibitory activity against 3CL protease. It is filed as biochemical.
Setting [1] is: human breast cancer, 48 hours, 1% FBS, mean ± SD.
[2] abbreviates: human hepatocellular carcinoma, 48 hours, 1% FBS, mean ± SD.

Where two headings read alike, the source gives them in different places.

As to “3-(((1-(2-Hydroxyethyl)-5-nitro-1H-benzo[d]imidazole-2-yl)methyl)thio)-2-(pyridin-3-ylmethyl)isoquinolin-1(2H)-one [9c]”, the IC50 with MCF-7 (setting [1]), in the assay with HEPG2.2.15, in the assay on MDA-MB-231 and in the assay on HEPG2 (setting [2]) was above 100 µM in each case.
As to “3-(((1H-Benzo[d]imidazole-2-yl)methyl)thio)-2-(pyridin-3-ylmethyl)isoquinolin-1(2H)-one [9a]”, the IC50 with MCF-7 (setting [1]), with HEPG2.2.15, in the assay with MDA-MB-231 and in the assay on HEPG2 (setting [2]) was above 100 µM throughout.
As to `O=C(Cn1cnc2ccccc2c1=O)Nc1ccc(O)cc1[N+](=O)[O-]` [4a, N-(4-Hydroxy-2-nitrophenyl)-2-(4-oxoquinazolin-3(4H)-yl)acetamide], the IC50 is above 100 µM in the assay on MCF-7 (Homo sapiens, MCF7, 48 h) and above 100 µM in the assay on HEPG2 (Homo sapiens, HepG2, 48 h). On SARS-CoV-2 3CL protease, the inhibition at 50 µM is above 50%.
Turning to `O=C(Cn1cnc2ccccc2c1=O)Nc1cc(Cl)ccc1O` [4b, N-(5-Chloro-2-hydroxyphenyl)-2-(4-oxoquinazolin-3(4H)-yl)acetamide], the IC50 in the assay with MCF-7 (Homo sapiens, MCF7, 48 h) is above 100 µM; in the assay with HEPG2 (Homo sapiens, HepG2, 48 h), above 100 µM.
As for `COc1ccc(NC(=O)Cn2cnc3ccccc3c2=O)c([N+](=O)[O-])c1` [4c, N-(4-methoxy-2-nitrophenyl)-2-(4-oxoquinazolin-3(4H)-yl)acetamide], the IC50 with MCF-7 (Homo sapiens, MCF7, 48 h) is above 100 µM; in the assay with HEPG2 (Homo sapiens, HepG2, 48 h), above 100 µM. Also, the inhibition at 50 µM at SARS-CoV-2 3CL protease was above 50%.
For the compound `Cc1ccc(NC(=O)Cn2cnc3ccccc3c2=O)c(O)c1` [4d, N-(2-Hydroxy-4-methylphenyl)-2-(4-oxoquinazolin-3(4H)-yl)acetamide], the IC50 in the assay with MCF-7 (Homo sapiens, MCF7, 48 h) was above 100 µM; with HEPG2 (Homo sapiens, HepG2, 48 h), above 100 µM.
For `O=C(Cn1cnc2ccccc2c1=O)Nc1ccccc1O` [4e, N-(2-Hydroxyphenyl)-2-(4-oxoquinazolin-3(4H)-yl)acetamide], the IC50 in the assay on MCF-7 (Homo sapiens, MCF7, 48 h) was above 100 µM; in the assay on HEPG2 (Homo sapiens, HepG2, 48 h), 54.9 ± 15.2 µM.
On to `O=C(Cn1cnc2ccccc2c1=O)Nc1ncccc1O` [4f, N-(3-Hydroxypyridin-2-yl)-2-(4-oxoquinazolin-3(4H)-yl)acetamide], for which the IC50 with MCF-7 (Homo sapiens, MCF7, 48 h) was above 100 µM; in the assay on HEPG2 (Homo sapiens, HepG2, 48 h), above 100 µM.
In the case of `COc1ccc(NC(=O)Cn2cnc3ccccc3c2=O)c(N)c1` [4g, N-(2-Amino-4-methoxyphenyl)-2-(4-oxoquinazolin-3(4H)-yl)acetamide], the IC50 in the assay on MCF-7 (Homo sapiens, MCF7, 48 h) is above 100 µM; in the assay on HEPG2 (Homo sapiens, HepG2, 48 h), above 100 µM.
As to `O=C(Cn1cnc2ccccc2c1=O)NCc1cccnc1` [4h, 2-(4-Oxoquinazolin-3(4H)-yl)-N-(pyridin-3-ylmethyl)acetamide], the IC50 in the assay on MCF-7 (Homo sapiens, MCF7, 48 h) came out at 58.2 ± 8.04 µM; with HEPG2 (Homo sapiens, HepG2, 48 h), 51.4 ± 10.2 µM.
Take `O=C(Cn1cnc2ccccc2c1=O)Nc1nccs1` [4i, 2-(4-Oxoquinazolin-3(4H)-yl)-N-(thiazol-2-yl)acetamide]: the IC50 was above 100 µM with MCF-7 (Homo sapiens, MCF7, 48 h) and 47.7 ± 16.2 µM in the assay with HEPG2 (Homo sapiens, HepG2, 48 h).
In the case of `O=c1c2ccccc2nc(S)n1Cc1cccnc1` [compound 5, 2-Mercapto-3-(pyridin-3-ylmethyl)quinazolin-4(3H)-one], the IC50 with MCF-7 (Homo sapiens, MCF7, 48 h) is above 100 µM; with HEPG2 (Homo sapiens, HepG2, 48 h) it was above 100 µM.
